Experimental data published in ChEMBL document CHEMBL2407001, “Synthesis, in vitro antifungal activity and in silico study of 3-(1,2,4-triazol-1-yl)flavanones” (2013).
Converted amounts (≈) assume the structure as drawn.

What was measured:
Assay type in all cases: functional
Saccharomyces cerevisiae [1] = test: Antifungal activity against Saccharomyces cerevisiae ATCC 9763 after 24 to 72 hrs by microdilution method
Outline: (§1)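 Broth microdilution MIC in U-bottom 96-well plates. Compound stock made in Sabouraud dextrose broth/DMSO (9:1) and serially diluted with SDB. Fungal suspension (1 × 10^3 CFU/mL) added to give a final inoculum of 0.5 × 10^3 CFU/mL. Plates incubated at 35 °C and read at 24, 48 and 72 h. MIC is the lowest concentration with no visible growth compared with a drug-free control well.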

Candida albicans [2] = test: Antifungal activity against Candida albicans ATCC 10231 after 24 to 72 hrs by microdilution method; outline: as §1
Saccharomyces cerevisiae [3] = test: Antifungal activity against Saccharomyces cerevisiae NCYC 694 after 24 to 72 hrs by microdilution method; outline: as §1
Nakaseomyces glabratus = test: Antifungal activity against Candida glabrata ATCC 90030 after 24 to 72 hrs by microdilution method; outline: as §1
Aspergillus niger = test: Antifungal activity against Aspergillus niger ATCC 16404 after 24 to 72 hrs by microdilution method; outline: as §1
Candida albicans [4] = test: Ratio of fluconazole MIC to compound MIC for Candida albicans ATCC 10231
Saccharomyces cerevisiae [5] = test: Ratio of fluconazole MIC to compound MIC for Saccharomyces cerevisiae NCYC 694

Structure (SMILES)	MIC (Saccharomyces cerevisiae [1]) [µg/mL]	MIC (Candida albicans [2]) [µg/mL]	MIC (Saccharomyces cerevisiae [3]) [µg/mL]	MIC (Nakaseomyces glabratus) [µg/mL]	MIC (Aspergillus niger) [µg/mL]	Ratio (Candida albicans [4])	Ratio (Saccharomyces cerevisiae [5])
O=C1c2ccccc2O[C@@H](c2ccccc2)[C@@H]1n1cncn1 (relative stereo)	125 (≈ 429 µM)	31.3 (≈ 107 µM)	> 125	> 62.5	> 62.5	–	–
O=C1c2ccccc2O[C@@H](c2ccc(Cl)cc2)[C@@H]1n1cncn1 (relative stereo)	3.9 (≈ 12 µM)	3.9 (≈ 12 µM)	> 125	> 62.5	> 62.5	–	–
O=C1c2ccccc2O[C@@H](c2ccc(F)cc2)[C@@H]1n1cncn1 (relative stereo)	3.9 (≈ 12.6 µM)	3.9 (≈ 12.6 µM)	0.98 (≈ 3.17 µM)	31.3 (≈ 101 µM)	> 62.5	8	16
Cc1ccc([C@@H]2Oc3ccccc3C(=O)[C@H]2n2cncn2)cc1 (relative stereo)	> 125	> 125	> 125	> 62.5	> 62.5	–	–
COc1ccc([C@@H]2Oc3ccccc3C(=O)[C@H]2n2cncn2)cc1 (relative stereo)	125 (≈ 389 µM)	> 125	> 125	> 62.5	> 62.5	–	–
O=C1c2ccccc2O[C@@H](c2cccc(Cl)c2)[C@@H]1n1cncn1 (relative stereo)	> 125	3.9 (≈ 12 µM)	1.95 (≈ 5.99 µM)	62.5 (≈ 192 µM)	> 62.5	8	8
O=C1c2ccccc2O[C@@H](c2cccc(F)c2)[C@@H]1n1cncn1 (relative stereo)	15.6 (≈ 50.4 µM)	15.6 (≈ 50.4 µM)	> 125	> 62.5	> 62.5	2	–
COc1cccc([C@@H]2Oc3ccccc3C(=O)[C@H]2n2cncn2)c1 (relative stereo)	> 125	> 125	> 125	> 62.5	> 62.5	–	–
O=C1c2ccccc2O[C@@H](c2ccccc2Cl)[C@@H]1n1cncn1.O=[N+]([O-])O (relative stereo)	125	> 125	> 125	> 62.5	> 62.5	–	–
COc1ccccc1[C@@H]1Oc2ccccc2C(=O)[C@H]1n1cncn1.O=[N+]([O-])O (relative stereo)	> 125	> 125	> 125	> 62.5	> 62.5	–	–
O=C1c2ccccc2O[C@@H](c2ccc(Cl)cc2Cl)[C@@H]1n1cncn1 (relative stereo)	31.3 (≈ 86.9 µM)	125 (≈ 347 µM)	31.3 (≈ 86.9 µM)	> 62.5	> 62.5	–	–
O/N=C1\c2ccccc2O[C@@H](c2ccccc2)[C@@H]1n1cncn1 (relative stereo)	125 (≈ 408 µM)	> 125	> 125	> 62.5	> 62.5	–	–
O/N=C1\c2ccccc2O[C@@H](c2ccc(Cl)cc2Cl)[C@@H]1n1cncn1 (relative stereo)	62.5 (≈ 167 µM)	> 125	> 125	> 62.5	> 62.5	–	–
OC(Cn1cncn1)(Cn1cncn1)c1ccc(F)cc1F [FLUCONAZOLE]	15.6 (≈ 50.9 µM)	31.3 (≈ 102 µM)	15.6 (≈ 50.9 µM)	31.3 (≈ 102 µM)	> 125	–	–
CC(=O)N1CCN(c2ccc(OCC3COC(Cn4ccnc4)(c4ccc(Cl)cc4Cl)O3)cc2)CC1 (stereo unspecified) [KETOCONAZOLE]	–	–	–	–	15.6 (≈ 29.4 µM)	–	–
